ChEMBL document CHEMBL4311966, “Sulfide, sulfoxide and sulfone bridged acyclic nucleoside phosphonates as inhibitors of the Plasmodium falciparum and human 6-oxopurine phosphoribosyltransferases: Synthesis and evaluation” (Eur J Med Chem, 2019)

Columns and labels:
[1] = biological target: T1, Hypoxanthine-guanine phosphoribosyltransferase (Homo sapiens, UniProt P00492); experiment: Inhibition of human HGPRT using Prib-PP as substrate by Hanes-plot based method
T1 sequence (P00492 whole entry): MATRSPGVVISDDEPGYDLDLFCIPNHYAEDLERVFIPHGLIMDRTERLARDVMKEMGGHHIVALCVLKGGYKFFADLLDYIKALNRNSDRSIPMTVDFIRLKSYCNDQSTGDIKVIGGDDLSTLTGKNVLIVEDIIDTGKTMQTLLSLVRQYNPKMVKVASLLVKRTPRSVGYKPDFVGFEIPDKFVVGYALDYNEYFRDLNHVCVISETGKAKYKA

[2] = Inhibition of Plasmodium falciparum HGPRT using xanthine as substrate by Hanes-plot based method
In short: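 Ki was determined for PfHGXPRT using xanthine as the substrate, under the conditions used for human HGPRT. The reaction was followed spectrophotometrically at 255 nm, with Δε 4670 M⁻¹ cm⁻¹. Km for xanthine was 189 ± 18 μM.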

[3] = Selectivity index, ratio of Ki for human HGPRT to Ki for Plasmodium falciparum HGPRT
[4] = Cytotoxicity against human HepG2 cells assessed as cell viability at 10 uM; assay type: cell-based; conditions: read-out: Activity
In short: (§1)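 Percent viability of human HepG2 (hepatocellular carcinoma) and CCRF-CEM (T-cell leukemia) cells after exposure to a single fixed prodrug concentration of 10 μM, expressed relative to untreated control cells.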

[5] = Cytotoxicity against human CCRF-CEM cells assessed as cell viability at 10 uM; assay type: cell-based; conditions: read-out: Activity; in short: as §1
Plasmodium falciparum [6] = experiment: Antimalarial activity against Plasmodium falciparum D6 in erythrocytes assessed as reduction in 3H-hypoxanthine uptake incubated for 96 hrs and 3H-hypoxanthine added after 48 hrs of compound addition
Plasmodium falciparum [7] = experiment: Antimalarial activity against chloroquine-resistant Plasmodium falciparum W2 in erythrocytes assessed as reduction in 3H-hypoxanthine uptake incubated for 96 hrs and 3H-hypoxanthine added after 48 hrs of compound addition

Ki [1] [µM]	Ratio Ki [3]	SMILES	Ki [2] [µM]	viability at 10 µM [4] [%]	viability at 10 µM [5] [%]	IC50 (Plasmodium falciparum [6]) [µM]	IC50 (Plasmodium falciparum [7]) [µM]
46	10	O=c1[nH]cnc2c1ncn2CCCS(=O)(=O)CP(=O)(O)O	4.5				
> 80	> 26	O=c1[nH]cnc2c1ncn2CCCSCP(=O)(O)O	3				
11	2.8	O=c1[nH]cnc2c1ncn2CCC[S+]([O-])CP(=O)(O)O (configuration not stated)	4				
0.4	4	Nc1nc2c(ncn2CCSCCP(=O)(O)O)c(=O)[nH]1	0.1				
1.4	1.3	Nc1nc2c(ncn2CCCSCP(=O)(O)O)c(=O)[nH]1	1.1				

Continued, compound first:

SMILES	Ki [1] [µM]	Ratio Ki [3]	Ki [2] [µM]	viability at 10 µM [4] [%]	viability at 10 µM [5] [%]	IC50 (Plasmodium falciparum [6]) [µM]	IC50 (Plasmodium falciparum [7]) [µM]
O=c1[nH]cnc2c1ncn2CCS(=O)(=O)CCP(=O)(O)O	> 90	> 22	4				
CC(C)OC(=O)[C@H](Cc1ccccc1)NP(=O)(CCSCCn1cnc2c(=O)[nH]cnc21)N[C@@H](Cc1ccccc1)C(=O)OC(C)C				90	100	4.4	5.4
O=c1[nH]cnc2c1ncn2CC[S+]([O-])CCP(=O)(O)O (configuration not stated)	4	4	1				
O=c1[nH]cnc2c1ncn2CCSCCP(=O)(O)O	5	25	0.2				
Nc1nc2c(ncn2CCC[S+]([O-])CP(=O)(O)O)c(=O)[nH]1 (configuration not stated)	3	15	0.2				
CC(C)OC(=O)[C@H](Cc1ccccc1)NP(=O)(CSCCCn1cnc2c(=O)[nH]c(N)nc21)N[C@@H](Cc1ccccc1)C(=O)OC(C)C				95	98	4	5.2
CC(C)OC(=O)[C@H](Cc1ccccc1)NP(=O)(CCSCCn1cnc2c(=O)[nH]c(N)nc21)N[C@@H](Cc1ccccc1)C(=O)OC(C)C				83	106	5.4	4.4
Nc1nc2c(ncn2CC[S+]([O-])CCP(=O)(O)O)c(=O)[nH]1 (configuration not stated)	0.2	0.7	0.3				
